Screening results: PubChem BioAssay, several laboratories
Rows were chosen to be rich in hits. Some 2% of all compounds tested hit in one or more screens of this group.
LMP1 NFkB inh: EBV LMP1-driven NF-kappaB luciferase reporter inhibitors, primary screen, cell-based, luminescence, single point; LMP1-induced NF-kappaB luciferase reporter cells; inhibition, % at 12.5 µM; 350,000 compounds, 0.69% hits; in the data active = inhibition above about 41%; inconclusive = no clear call, values can overlap the other calls;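 also: 0% = neutral control wells and 100% = reference inhibitor control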
NR2E3 ag-1: NR2E3 agonists in two-hybrid cells, primary screen, cell-based, luminescence, CHO-S, Gal4-NCOR/VP16-NR2E3. Photoreceptor-specific nuclear receptor (Homo sapiens), Q9Y5X4. luciferase. inhibition of corepressor binding, % at 3.98 µM. 360,000 compounds, 0.35% hits;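 active = inhibition above the mean of all tested compounds plus 3 SD, cut at about 70% in these data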;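 also: 0% = DMSO with NR2E3 transfected cells and 100% = cells lacking NR2E3 construct; higher means lower luciferase signal from less NR2E3 corepressor binding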
Target sequence (Q9Y5X4 whole entry, looked up, the tested form may be a part): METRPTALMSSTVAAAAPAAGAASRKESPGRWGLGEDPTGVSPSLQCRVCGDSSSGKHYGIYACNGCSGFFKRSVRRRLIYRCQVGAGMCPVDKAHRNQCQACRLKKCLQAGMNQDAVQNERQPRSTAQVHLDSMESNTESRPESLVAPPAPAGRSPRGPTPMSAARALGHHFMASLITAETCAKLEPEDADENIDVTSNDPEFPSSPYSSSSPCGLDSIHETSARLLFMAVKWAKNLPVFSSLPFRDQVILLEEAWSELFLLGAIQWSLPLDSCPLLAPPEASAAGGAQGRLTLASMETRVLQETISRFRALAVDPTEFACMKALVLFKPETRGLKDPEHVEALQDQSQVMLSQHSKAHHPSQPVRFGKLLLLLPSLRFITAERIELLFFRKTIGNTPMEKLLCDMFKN
HIF act: HIF pathway transcriptional activators, primary screen, cell-based, U2OS HRE-luciferase, luminescence | U2OS HRE-luciferase reporter; normalized: DMSO 0%, desferrioxamine 100% | activation, % at 7.5 µM (by protocol) | 300,000 compounds, 0.32% hits;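 active = mean activation of at least 10% of the iron chelator positive control signal, with at least half of replicates also reaching 10%; inconclusive = mean and replicate majority disagree about reaching 10%; inactive = mean and most replicates under 10%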
NR2E3 ag-2: inhibitors of NR2E3-RetCOR corepressor binding, primary screen, NR2E3 agonist project, biochemical, TR-FRET, GST-NR2E3, biotin-RetCOR | Photoreceptor-specific nuclear receptor (Homo sapiens), Q9Y5X4 | 320,000 compounds, 0.12% hits | inhibition of corepressor binding, % at 4.78 µM | 1536-well;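 active = percent inhibition above the cutoff of mean plus 3 SD of all tested compounds, set per screening campaign, cut at about 20% in these data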;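 also: 0% = DMSO wells and 100% = biotin wells as full block of FRET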
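Test system: GST-NR2E3 and biotin-RetCOR proteins | Quantity: 1.35 nM GST-tagged NR2E3 final | Medium: Tris pH 7.5 | Also added: 7 nM biotin-RetCOR | Dosing: Compound at 4.8 µM, single dose | Timing: 5 h at 4 °C | Detection: Time-resolved FRET | Read-out basis: Percent inhibition | Benchmarks: Biotin wells as high control, 0.6% DMSO wells as low control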
TROY NFkB inh: inhibitors of TROY-driven NF-kB signaling, primary screen, Q293 LMP1-TROYcd cells, NF-kB luciferase, uHTS | Q293 LMP1-TROYcd NF-kB luciferase reporter, 4 h | inhibition, % at 10 µM | 360,000 compounds, 0.98% hits | AID 1347056, 2019;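 active = compounds whose plate-normalised and pattern-corrected inhibition of the luciferase reporter signal at the single screening dose is 50% or more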
The depositor's hits bear a star; u = inconclusive; x = no result given.

SMILES	LMP1 NFkB inh	NR2E3 ag-1	HIF act	NR2E3 ag-2	TROY NFkB inh
C[C@H]1CN([C@@H](C)CO)C(=O)CCCn2nncc2CO[C@H]1CN(C)C(=O)Nc1cccc(Oc2ccccn2)c1	1	-2	x	x	-14
O=C(CN1CCC(n2nnc3cc(C(F)(F)F)ccc32)CC1)Nc1ccc2c(c1)OCCO2	16	2	-2	1	64*
C[C@H]1CN([C@@H](C)CO)C(=O)CCCn2nncc2CO[C@@H]1CN(C)Cc1cccc(O)c1	0	-23	x	x	-5
COCCNc1ncnc2c1ncn2[C@H]1CN(Cc2ccco2)C[C@@H](CO)O1	x	7	x	x	-5
COc1cc(C(C)=O)ccc1OCC(O)Cn1nc(C)c(Br)c1C (configuration not stated)	62*	27	1	x	-26
O=C(Nc1ccccc1)N1CCCc2ccccc21	1	-22	1	5	-1
CCCCC1C(=O)N(c2ccccc2)N(c2ccc(O)cc2)C1=O (configuration not stated)	55*	-27	x	0	55*
O=C(/C=C/c1ccc(O)cc1)c1ccc(NC2=C(N3CCCCC3)C(=O)c3ccccc3C2=O)cc1	43*	-33	x	5	5
Cc1nn(CCc2nn[nH]n2)c2nc(-c3ccc(C4CCCCC4)cc3)cc(C(F)(F)F)c12	-34	-9	0	-3	56*
O=C(CC(c1ccc(F)cc1)c1ccco1)N1CCOCC1 (configuration not stated)	61*	-14	0	2	10
Cc1cc(N2CCN(S(=O)(=O)c3ccc(Cl)cc3)CC2)c2ccccc2n1	-7	11	-53	7	53*
C=CCn1c(SCC(=O)Nc2sccc2C(N)=O)nc2sc(C)c(C)c2c1=O	-3	-2	0	7	51*
COc1ccc(-c2csc(NC(=O)c3c(C)noc3C)n2)cc1OC	9	8	x	x	19
CCOC(=O)c1sc(NC(=O)c2cccnc2)c(C#N)c1C	-6	1	1	3	-20
COc1ccccc1NS(=O)(=O)c1cccc(C(=O)NCC(c2cccs2)N2CCOCC2)c1 (configuration not stated)	-2	-24	x	1	18
N/C(=N\OCc1ccc([N+](=O)[O-])cc1)c1ccccn1	73*	x	-3	2	x
Cc1cc(-n2cnnn2)cc(C)c1S(=O)(=O)NCCOc1ccccc1	4	-7	0	-1	-12
O=C(Nc1nc(-c2ccc(Cl)cc2)cs1)NC1CCCCC1	-11	-7	1	0	58*
O=C(N/N=C/c1ccoc1)c1cccc(OC(F)(F)C(F)F)c1	-2	-2	1	-1	-26
Oc1ccccc1Nc1nc(NCC2CCCO2)c2ccccc2n1 (configuration not stated)	14	9	0	0	18
O=[N+]([O-])/C=C\c1ccc(N2CCOCC2)cc1	u	-19	0	0	53*
CCOc1ccc(CCNC(=O)Cc2ccc(S(=O)(=O)N3CCOCC3)s2)cc1OCC	6	-23	0	-1	-1
Oc1c(N=NC(=S)Nc2ccccc2F)c2ccccc2n1Cc1cccc(Cl)c1	44*	-13	0	-5	9
Cc1cc(C)cc(CC(=O)N2CCC2(C)C(=O)NS(=O)(=O)c2ccc(C#N)cc2)c1 (configuration not stated)	x	-28	x	x	3
CC(C)(C)c1ccc(C(=O)NCCOc2ccccc2)cc1	17	34	-4	6	79*
SMILES	LMP1 NFkB inh	NR2E3 ag-1	HIF act	NR2E3 ag-2	TROY NFkB inh
O=C(COC(=O)COc1ccc(Br)cc1)NNC(=O)c1ccccc1	-4	24	x	x	-4
C[N+](C)(C)C[C@H](O)CC(=O)[O-]	51*	-15	0	2	2
CCN(CC)c1ccc(C(NC(=O)C(C)C)c2ccc3cccnc3c2O)cc1 (configuration not stated)	72*	-22	x	x	6
CC(C)(C)c1ccc(O)c(N=Cc2cc(Br)ccc2O)c1	12	-11	-3	-3	85*
COc1ccc(-c2csc(NC(=O)C3CC(=O)N(c4ccc5c(c4)OCCO5)C3)n2)cc1 (configuration not stated)	10	-23	-3	0	55*
O=C1CC(C(=O)Nc2ccccc2)C2(CCCCC2)O1 (configuration not stated)	65*	-22	-1	-1	9
COc1ccc(OC)c(NC(=O)CSc2ccc3nnc(-c4ccccn4)n3n2)c1	8	-10	0	0	6
CCC(C)NC(=O)Cn1ccc2cc(S(=O)(=O)N3CCCCCC3)ccc21 (configuration not stated)	2	8	-1	-3	4
CC1=CC2C(C(O)CC3(C)C2CC(C)C32OCOC23COCO3)C2(C)C/C(=C\O)C(=O)C=C12 (configuration not stated)	-1	2	x	x	83*
COC(=O)C1=C(C)NC(=O)NC1c1ccc(N2CCC(c3ccccc3)=N2)cc1 (configuration not stated)	-4	-27	0	2	52*
O=C(NC1CCCC1)c1cc(-c2ccccc2O)on1	-36	-130	1	4	-41
N#CCCN(C(=O)CN1c2cccc3cccc(c23)S1(=O)=O)c1ccccc1	2	13	x	x	-18
Oc1ccc(-c2nc(=S)[nH][nH]2)cc1	-3	-5	x	1	-1
CN1OC[C@@H]2CN(C(=O)C(C)(C)C)[C@H](c3cccc(Br)c3)C[C@@H]21	-4	6	x	x	64*
c1ccc(-n2nnnc2-c2cccc3ccccc23)cc1	11	-13	x	x	-3
O=C(CCN1C(=O)/C(=C/c2ccccc2Cl)SC1=S)Nc1cccnc1	-6	-2	0	0	57*
CC1CCN(c2ccc3nnc(CCC(=O)N4CCN(c5ccc(F)cc5)CC4)n3n2)CC1	-7	16	0	1	1
CCOC(=O)N1CCN(C(=O)CSCC(=O)Nc2nc(-c3ccc(OC)cc3)cs2)CC1	5	-9	1	0	14
CC(C)c1cccc(-c2csc(C(C)(O)c3cccc(F)c3)n2)c1 (configuration not stated)	x	36	x	x	-3
Cc1ccc(C2=NOC(=O)/C2=C\c2ccccc2)cc1	-2	4	31*	-1	-31
O=S(=O)(Nc1nc(-c2sccc2Cl)cs1)c1cc(Cl)ccc1Cl	-3	99*	0	7	58*
CC(=O)N(Cc1cccc(Br)c1)c1ccc(N2CCOCC2)c(Cl)c1	14	-1	0	1	27
Cc1ccc(C(=O)O/N=C(\N)c2ccccn2)cc1	79*	-75	-5	1	84*
O=C1[C@H]2[C@@H](c3ccccc3)N[C@]3(CCCN(Cc4ccc(Cl)cc4)C3=O)[C@H]2C(=O)N1Cc1ccccc1	-11	-17	x	x	2
O=C1c2ccccc2C(=O)c2c1cccc2-n1nnc2ccccc21	2	-28	0	1	-8
Cc1ncc(CO)c(/C=N/NC(=O)c2ccc(O)cc2)c1O	1	-2	-1	-5	-9
